Source: PubChem BioAssay (The Scripps Research Institute Molecular Screening Center)
OX1R antag-1: blocks the human orexin 1 receptor. CHO/OX1R cells, Fluo-8 calcium fluorescence, orexin A. inhibition, % at 5 µM. actives 0.43% (n = 330,000);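 active = inhibition above its plate's threshold, mean inhibition of all tested compounds on the plate plus 3 SD, cut at about 37% in these data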
Target sequence (O43613 whole entry, looked up): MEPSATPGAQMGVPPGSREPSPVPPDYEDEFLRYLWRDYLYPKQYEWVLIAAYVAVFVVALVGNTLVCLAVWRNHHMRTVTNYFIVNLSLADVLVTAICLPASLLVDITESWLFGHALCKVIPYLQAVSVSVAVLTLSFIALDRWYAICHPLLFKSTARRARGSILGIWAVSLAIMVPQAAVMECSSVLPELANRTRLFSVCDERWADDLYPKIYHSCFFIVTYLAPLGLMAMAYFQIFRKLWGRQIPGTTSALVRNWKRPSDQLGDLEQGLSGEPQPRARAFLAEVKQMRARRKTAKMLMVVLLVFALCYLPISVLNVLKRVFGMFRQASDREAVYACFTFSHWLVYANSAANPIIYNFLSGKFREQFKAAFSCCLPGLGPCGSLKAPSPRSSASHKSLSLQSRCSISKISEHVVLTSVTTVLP
OX1R antag-2: antagonists of human orexin 1 receptor (OX1R) | OX1R-expressing cells, FRET antagonist read-out | inhibition, % at 6.6 µM | O43613 | actives 1.8% (n = 330,000) | AID 485270; in the data active = inhibition mostly above about 38%, no sharp cut-off; inactive = mostly below about 40%
CHO parental Ca: counter-screen for OX1R antagonists: effect in parental CHO cells. actives 0.63% (n = 330,000). inhibition, % at 5.6 µM. parental CHO-K1, ATP-induced calcium, Fluo-8 fluorescence. AID 463079;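 active = inhibition above that plate's mean sample inhibition plus 3 SD, cut at about 26% in these data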
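Assay system – parental CHO cells · Reagent – ATP stimulus · Detection – intracellular calcium via Fluo-8 no-wash fluorescent dye · Evaluation – percent inhibition of ATP-evoked calcium rise, normalized to controls · Controls – ATP wells versus no-ATP DMSO wells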
GPR7 antag: human neuropeptides B/W receptor 1 antagonism | P48145 | GPR7-expressing cells, fluorescence antagonist assay | inhibition, % at 4.4 µM | actives 1.1% (n = 290,000) | AID 1861; in the data active = inhibition above about 16%, passing the limit was not always enough;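 also: cells stimulated with the agonist NPW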
GalR3 antag: blocks the human galanin receptor 3; HEK293 GalR3-CNG cAMP membrane potential fluorescence; galR3 body fused to GalR1 C-terminus; inhibition, % at 3 µM; actives 0.44% (n = 360,000);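 active = inhibition above the screen-wide average plus 3 SD, cut at about 13% in these data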;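 also: forskolin and galanin both at EC90 stimulate the cells; cAMP rise reported by CNG channel membrane potential dye signal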
A number is an active result; n = inactive; x = no result shown. A selection: hits, their analogues and other compounds. The true share with any hit is near 3.1%.

SMILES	OX1R antag-1	OX1R antag-2	CHO parental Ca	GPR7 antag	GalR3 antag
CCn1cc(CCCC(=O)NCc2cccc(OC)c2)c2ccccc21	x	x	x	n	n
CC1CC(O)C(C)CN1 (stereo not given)	x	x	x	n	n
O=C(N/N=C/c1ccc([N+](=O)[O-])cc1)c1cccnc1	n	72	n	n	n
COC(=O)c1cc2c(c3c4ccccc4n(S(=O)(=O)c4cccc(C)c4)c13)C(=O)N(Cc1ccc(N(C)C)cc1)C2	x	x	x	x	n
C/C(=N\NC(=O)c1nnn(-c2nonc2N)c1CN(C)c1ccccc1)c1cccc(O)c1	n	49	n	n	n
C[C@H](c1ccccc1)N1C[C@@H](COCc2ccccc2)Oc2cccc(N3CCCC3)c2S1(=O)=O	x	x	x	x	n
CC(C)[C@H](NS(=O)(=O)c1ccccc1F)C(=O)NC1CCCCC1	n	39	n	x	n
CCSc1nnc2ccc(-c3ccc(OC)c(OC)c3)nn12	n	39	n	n	n
O=C(CN1C(=O)c2ccc([N+](=O)[O-])cc2C1=O)NCC1CCCO1 (stereo not given)	n	67.5	n	x	n
O=C(NC1CC1)c1sc2cc([N+](=O)[O-])ccc2c1Cl	n	69	n	n	n
CN(C)CCNC(=O)c1cc2c(s1)-c1ccccc1OC2	n	n	n	n	n
N#Cc1cc([N+](=O)[O-])ccc1N1CCN(c2ccccc2O)CC1	n	n	32	n	n
COCCCNC(=O)CN1C(=O)/C(=C/c2ccccc2)Sc2ccccc21	n	68	n	n	n
CN(C)S(=O)(=O)c1ccc(NC(=O)N2CCN(c3cccc(C(F)(F)F)c3)CC2)cc1	48	n	39	n	n
NC(=O)C1CCN(c2nc(-c3cccnc3)cs2)CC1	n	n	n	x	n
CCc1n[nH]c(=S)n1/N=C/c1c(O)ccc2ccccc12	n	n	n	n	n
O=C(/C=C/c1ccc([N+](=O)[O-])cc1)NCc1cccs1	n	n	n	n	n
CCc1ccc(S(=O)(=O)/N=C2/C=C(Sc3ncn[nH]3)C(=O)c3ccccc32)cc1	n	67.5	n	n	x
COCCN(CC(=O)Nc1ccccc1C(F)(F)F)C(=O)/C=C/c1ccc2ccccc2n1	n	53.3	n	x	n
COc1cccc2[nH]c(C(=O)NC(C)c3ccccc3)cc12 (stereo not given)	n	n	n	n	n
COc1ccccc1CC(=O)Nc1cccc(C(=O)Nc2nccs2)c1	n	49	n	n	n
Cc1cc2c(nc1C)CCCN2Cc1ccc(Br)cc1	x	x	x	x	n
O=C(CN1C(=O)c2ccc(Br)cc2C1=O)NCC1CCCO1 (stereo not given)	n	n	n	n	n
O=[N+]([O-])c1nn(-c2ccccc2)n(O)c1=NC1CCN(Cc2ccccc2)CC1	n	46.2	n	n	n
COc1ccccc1C(=O)NC(=S)/C=C1/N(C)c2ccccc2C1(C)C	48.4	n	49.1	n	n
SMILES	OX1R antag-1	OX1R antag-2	CHO parental Ca	GPR7 antag	GalR3 antag
Cc1cccc(C)c1NS(=O)(=O)c1ccc2c(c1)C(=O)c1ccccc1C2=O	n	n	n	n	n
COc1cc(CNCCO)cc(Br)c1OCc1ccccc1Cl	n	n	n	n	n
CCn1c(Cl)c(C=O)s/c1=N\S(=O)(=O)c1ccccc1	n	n	n	44.6	n
CCOC(=O)C1=C(CN2CCN(C(=O)c3ccco3)CC2)NC(=O)NC1c1ccc(F)cc1 (stereo not given)	n	n	n	n	n
CCOC(=O)c1[nH]c2c(c1C)C(=O)CC(c1ccco1)C2 (stereo not given)	n	n	n	n	n
COc1cc(N2N=C(c3ccccc3)CC2c2ccccc2)c(C=O)cc1C=O (stereo not given)	n	n	n	n	n
CCN(CC)c1ccc(NC(=O)c2cc3c(OC)cccc3[nH]2)cc1	n	40	n	n	n
CN(C)/C=C/c1oc2ccc(O)cc2c1[N+](=O)[O-]	n	52	n	n	n
COCCN=C1N[C@@H](c2ccccc2)C(C(=O)OC)=C(C)N1Cc1ccccc1	n	n	n	n	n
CC1(C)OC(=O)N(c2ccccc2)C12C=Cc1cc(Br)ccc1O2 (stereo not given)	n	n	36	n	n
Cc1nc(-c2cccc(NC(=O)c3cccs3)c2)cs1	n	n	n	n	n
O=C(Cc1ccc([N+](=O)[O-])cc1)NCC1CCCO1 (stereo not given)	n	n	n	n	n
Cc1nc2ccc([N+](=O)[O-])cc2[nH]1	n	n	n	n	n
CCCN1CCCCC(NC(=O)c2cccs2)C1=O (stereo not given)	x	x	x	x	n
CCCC1=NN2C(=N)/C(=C\c3cc(C)n(Cc4ccccc4)c3C)C(=O)N=C2S1	104.3	n	86.5	n	n
Cc1cccc(Nc2nc(-c3c(C)nc4ccccn34)cs2)c1	69.5	n	43.1	n	n
O=C1[C@H]2[C@@H](c3ccccc3)N[C@]3(CCCN(Cc4ccc(F)cc4)C3=O)[C@H]2C(=O)N1Cc1ccccc1	x	x	x	x	n
COC(CNC(=O)C(=O)Nc1cc2c3c(c1)CC(=O)N3CCC2)OC	n	n	n	n	n
O=C1C2C3C=CC(CO)(O3)C2C(=O)N1c1ccc(-c2ccccc2)cc1 (stereo not given)	n	n	60.7	n	x
CCN(c1ccccc1)S(=O)(=O)c1ccc(Cl)c(NC(=O)CN2CCCCCC2)c1	n	87	73	n	n
CCCCC(=O)Nc1cccc(-c2cn3ccccc3n2)c1	n	n	n	n	n
CCc1ccc(Cn2nnc(C(=O)Nc3cccc(C)c3)c2N)cc1	n	n	n	n	n
O=S(=O)(Nc1cccc(-c2ccc3nncn3n2)c1)c1ccc(Cl)s1	n	n	n	n	n
CCC1(CC)N([O-])C(C)=C(c2ccccc2)[N+]1=O	n	n	n	n	n
COC(=O)c1ccc(CN2C(=O)[C@]3(OCCC=C[C@H]3C)c3ccccc32)cc1	x	x	x	x	n
SMILES	OX1R antag-1	OX1R antag-2	CHO parental Ca	GPR7 antag	GalR3 antag
CCc1nc2ccc(C(=O)N3CCN(C(=O)c4ccco4)CC3)cn2c1N(C)C(=O)Nc1ccccc1OC	x	x	x	x	n
COC(=O)C1=C(C)N(Cc2cccc(C(F)(F)F)c2)C(=NCc2cc(OC)c(OC)c(OC)c2)NC1c1ccc(Cl)cc1 (stereo not given)	x	x	x	x	n
CC(NS(=O)(=O)c1ccc2c(c1)C(=O)c1cc(S(=O)(=O)NC(C)C(=O)O)ccc1-2)C(=O)O (stereo not given)	n	60	n	n	n
C/C(=N/NC(=O)CN1CCN(Cc2ccccc2Cl)CC1)c1cccs1	n	n	n	n	n
Cc1ccc(C(=O)Nc2ccc3c(c2)OCO3)cc1	n	n	n	n	n
COCCCN1C(=O)c2ccc(C(=O)NCc3ccccn3)cc2C1=O	n	39	n	n	n
COc1ccc(C(=O)c2cc([N+](=O)[O-])ccc2N2CCN(C)CC2)cc1	n	n	n	34	n
CC(C)NC(=O)N(C)C[C@H]1Oc2c(NC(=O)C3CCCCC3)cccc2C(=O)N([C@H](C)CO)C[C@@H]1C	n	n	n	x	n
Cc1ccccc1NC(=O)CSc1nnc2ccc(-c3cccnc3)nn12	n	54	n	x	n
Cc1cc(/C=C2\SC(=S)NC2=O)cc(C)c1O	n	46	n	n	n
